In ChEMBL document CHEMBL3400136, “Design and synthesis of new potassium channel activators derived from the ring opening of diazoxide: study of their vasodilatory effect, stimulation of elastin synthesis and inhibitory effect on insulin release” (Bioorg Med Chem, 2015):
Active and inactive are the calls of the source. The rule behind the calls is not given here.

Key:
Thoracic aorta [1] = assay: Vasorelaxant activity in Wistar rat endothelium thoracic aortic ring assessed as inhibition of 30 mM KCl-induced contraction; type: functional, tissue-based
In short: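 Rings from adult Wistar rat thoracic aorta, with or without endothelium, under 1.5 g tension in oxygenated physiological solution at 37 °C, pH 7.36. Contraction by 30 mM KCl after 60 min equilibration, then cumulative drug to maximal relaxation. EC50 = concentration giving 50% relaxation of KCl contraction; mean ± sem.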

Thoracic aorta [2] = assay: Vasorelaxant activity in Wistar rat thoracic aortic ring assessed as inhibition of 30 mM KCl-induced contraction; type: functional, tissue-based
In short: (§1)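 Thoracic aorta rings (2–3 mm) from adult Wistar rats, held at 1.5 g tension in Krebs-type solution pH 7.36, 37 °C, O2/CO2 95:5. After 60 min equilibration, contracted with 30 or 80 mM KCl, some with 10 µM glibenclamide. Cumulative drug additions to maximal relaxation; isometric tension by force transducer. Relaxation as % of KCl contraction; EC50 from concentration-response curves; mean ± sem, n experiments.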

Homo sapiens [3] = species on record: Homo sapiens; assay: Activation of ATP-sensitive potassium channel in vascular smooth muscle cells (unknown origin) assessed as increase in elastin production at 10 to 100 uM after 48 hrs by ELISA in presence of glibenclamide
In short: (§2)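 Primary aortic smooth muscle cells serum-starved overnight in 1% FCS-DMEM, seeded 25,000 cells/well and adhered overnight. Compounds in DMSO (final <1%) for 48 h, some wells with 10 µM glibenclamide throughout. Controls were DMSO alone, 1 mM minoxidil in water, or diazoxide. Cells fixed in 4% paraformaldehyde, extracellular elastin by anti-elastin ELISA with HRP secondary, read by absorbance. n = 3–4 from different cultures; ANOVA.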

Thoracic aorta [4] = assay: Vasorelaxant activity in Wistar rat thoracic aortic ring assessed as inhibition of 80 mM KCl-induced contraction; type: functional, tissue-based; in short: as §1
Homo sapiens [5] = species on record: Homo sapiens; assay: Activation of ATP-sensitive potassium channel in vascular smooth muscle cells (unknown origin) assessed as increase in elastin production after 48 hrs by ELISA; in short: as §2
Rattus norvegicus [6] = species on record: Rattus norvegicus; assay: Activation of ATP-sensitive potassium channel in Wistar rat pancreatic islets assessed as inhibition of 16.7 mM of glucose-induced insulin secretion by measuring residual insulin secretion at 10 uM after 90 mins relative to control
In short: (§3)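 Islets from adult fed Wistar rats, groups of 10. Preincubated 30 min at 37 °C in bicarbonate salt medium with 2.8 mM glucose and 0.5% dialysed albumin, gassed O2/CO2 95:5. Then 90 min at 37 °C in same medium with 16.7 mM glucose plus drug. Insulin by radioimmunoassay against rat insulin standard, expressed as % of drug-free 16.7 mM glucose control.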

Rattus norvegicus [7] = species on record: Rattus norvegicus; assay: Activation of ATP-sensitive potassium channel in Wistar rat pancreatic islets assessed as inhibition of 16.7 mM of glucose-induced insulin secretion by measuring residual insulin secretion at 50 uM after 90 mins relative to control; in short: as §3
Thoracic aorta [8] = assay: Vasorelaxant activity in Wistar rat thoracic aortic ring assessed as inhibition of KCl-induced contraction in presence of glibenclamide; type: functional, tissue-based; in short: as §1
Homo sapiens [9] = species on record: Homo sapiens; assay: Activation of ATP-sensitive potassium channel in vascular smooth muscle cells (unknown origin) assessed as increase in elastin production at 100 uM after 48 hrs by ELISA; in short: as §2
Homo sapiens [10] = species on record: Homo sapiens; assay: Activation of ATP-sensitive potassium channel in vascular smooth muscle cells (unknown origin) assessed as increase in elastin production at 100 uM after 48 hrs by ELISA
[11] = Dissociation constant, pKa of the compound by UV-Visible spctrophotometry; type: physicochemical
In short: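 UV–visible spectra recorded at ambient temperature in borate and phosphate buffers from pH 3 to 10, using neutral and ionic species references in 0.1 N HCl and 0.1 N NaOH. Exact pH measured for each spectrum. pKa calculated by the Albert–Serjeant formula.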

Homo sapiens [12] = species on record: Homo sapiens; assay: Activation of ATP-sensitive potassium channel in vascular smooth muscle cells (unknown origin) assessed as increase in elastin production at 50 uM after 48 hrs by ELISA
In short: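 Primary aortic smooth muscle cells were serum-starved overnight in 1% FCS-DMEM, seeded at 25,000 cells/well and left to adhere overnight. They were then exposed for 48 h in 1% FCS-DMEM to compound in DMSO (final DMSO <1%). Cells were fixed in 4% paraformaldehyde, blocked with 2% BSA, then labelled with anti-elastin antibody (1:1000) and HRP secondary (1:50,000). The reaction was stopped with sulfuric acid and absorbance read. Negative control was DMSO; positive control was 1 mM minoxidil.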

Rattus norvegicus [13] = assay: Hyperglycemic effect in Wistar albino rat assessed as effect on blood glucose at 50 mg/kg, po; type: functional, organism-based; parameters: dose 50 mg/kg
In short: (§4)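 Adult fed Wistar albino rats, conscious, free access to water and standard pellet diet, held in a small cabinet from 60 min before sampling. Single oral dose in DMSO (0.2 mL) at time zero; controls got DMSO alone. Tail blood drop at 0, 1, 2, 3 and 4 h, glucose by reagent strip and glucometer. Mean ± sem, n = 3 rats.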

Homo sapiens [14] = species on record: Homo sapiens; assay: Activation of ATP-sensitive potassium channel in vascular smooth muscle cells (unknown origin) assessed as increase in elastin production at 10 to 20 uM after 48 hrs by ELISA; in short: as §2
Homo sapiens [15] = species on record: Homo sapiens; assay: Activation of ATP-sensitive potassium channel in vascular smooth muscle cells (unknown origin) assessed as increase in elastin production at 10 to 100 uM after 48 hrs by ELISA; in short: as §2
Rattus norvegicus [16] = species on record: Rattus norvegicus; assay: Activation of ATP-sensitive potassium channel in Wistar rat thoracic aortic ring assessed as rightward shift; type: tissue-based; conditions: Aorta; in short: as §1
Rattus norvegicus [17] = assay: Activation of ATP-sensitive potassium channel in Wistar albino rat assessed as effect on blood glucose at 50 mg/kg, po; type: functional, organism-based; parameters: dose 50 mg/kg; in short: as §4
Rattus norvegicus [18] = assay: Hypoglycemic effect in Wistar albino rat assessed as effect on blood glucose at 0.25 mg/kg, po; type: functional, organism-based; parameters: dose 0.25 mg/kg; in short: as §4

Compound `CCOc1ccc(Cl)cc1S(=O)(=O)NC(=S)NCc1ccccc1` has an EC50 (Thoracic aorta [1]) of over 300 µM.
With `CCCOc1ccccc1C(=O)NC(=O)NC1CCCCC1` the EC50 (Thoracic aorta [1]) was 58.2 µM.
With `O=C(NCc1ccccc1)NC(=O)c1ccccc1OCc1ccccc1` the EC50 (Thoracic aorta [1]) was 21.1 µM.
In the case of `COc1ccccc1C(=O)NC(=S)NC(C)C`, the EC50 (Thoracic aorta [2]) is reported as 15.7 µM, the Activity (Homo sapiens [3]) is reported as “inactive” and the EC50 (Thoracic aorta [4]) is reported as 38.1 µM. The Activity (Homo sapiens [5]) was “Dose-dependent effect”, the Activity (Rattus norvegicus [6]) was 90.9% and the Activity (Rattus norvegicus [7]) was 105%. The EC50 (Thoracic aorta [1]) was 18.6 µM, the EC50 (Thoracic aorta [8]) was 28.1 µM and the Activity (Homo sapiens [9]) was 30%. It also gave an Activity (Homo sapiens [10]) of 30%.
For `COc1ccc(Cl)cc1S(=O)(=O)NC(=O)Nc1ccccc1`, the pKa [11] was 4.5 and the EC50 (Thoracic aorta [1]) was over 300 µM.
Work on `CC1=Nc2ccc(Cl)cc2S(=O)(=O)N1` [DIAZOXIDE] yielded an EC50 (Thoracic aorta [4]) of over 300 µM, an Activity (Homo sapiens [12]) of 67% and an Activity (Rattus norvegicus [6]) of 70%. The Activity (Rattus norvegicus [7]) was 28.8% and the Activity (Rattus norvegicus [13]) was “Active”.
In the case of `O=C(NC(=S)NCc1ccccc1)c1ccccc1OCc1ccccc1`, the EC50 (Thoracic aorta [1]) is reported as over 100 µM.
`CCOc1ccc(Cl)cc1S(=O)(=O)NC(=O)NC1CCCCC1` gave an EC50 (Thoracic aorta [1]) of over 300 µM.
Compound `COc1ccc(Cl)cc1S(=O)(=O)NC(=S)NCc1ccccc1` has an EC50 (Thoracic aorta [1]) of over 300 µM.
For `CCNC(=O)NC(=O)c1ccccc1OCc1ccccc1`, the EC50 (Thoracic aorta [2]) was 17.2 µM, the Activity (Homo sapiens [14]) was “inactive” and the EC50 (Thoracic aorta [4]) was 36.6 µM. It also gave an Activity (Rattus norvegicus [6]) of 110%, an Activity (Rattus norvegicus [7]) of 113% and an EC50 (Thoracic aorta [1]) of 16.7 µM. For the same compound, the EC50 (Thoracic aorta [8]) was 38 µM.
Work on `CCC(C)NC(=S)NC(=O)c1ccccc1OC` (stereo not given) yielded an EC50 (Thoracic aorta [1]) of 36.6 µM.
`CCCCCNC(=O)NC(=O)c1ccccc1OCc1ccccc1` gave an EC50 (Thoracic aorta [1]) of 17.3 µM.
Work on `CCNC(=S)NC(=O)c1ccccc1OC` yielded an EC50 (Thoracic aorta [2]) of 17.4 µM, an EC50 (Thoracic aorta [4]) of 57.1 µM and an Activity (Rattus norvegicus [6]) of 94.1%. The Activity (Homo sapiens [15]) was “inactive”, the Activity (Rattus norvegicus [7]) was 99.6% and the EC50 (Thoracic aorta [1]) was 15.2 µM. For the same compound, the EC50 (Thoracic aorta [8]) was 28.2 µM.
`CCCOc1ccccc1C(=O)NC(=O)Nc1ccccc1` gave an EC50 (Thoracic aorta [1]) of 59.6 µM.
With `CCNC(=O)NC(=O)c1ccccc1OC` the EC50 (Thoracic aorta [1]) was over 100 µM.
With `CCC(C)NC(=O)NC(=O)c1ccccc1OCc1ccccc1` (stereo not given) the EC50 (Thoracic aorta [2]) was 15.3 µM, the Activity (Homo sapiens [3]) was “inactive” and the EC50 (Thoracic aorta [4]) was 45.6 µM. For the same compound, the Activity (Homo sapiens [5]) was “Dose-dependent effect”, the Activity (Rattus norvegicus [16]) was “Dose-dependent effect” and the Activity (Rattus norvegicus [6]) was 90.1%. It also gave an Activity (Rattus norvegicus [7]) of 21.4%, an EC50 (Thoracic aorta [1]) of 12.2 µM and an EC50 (Thoracic aorta [8]) of 20.2 µM. The Activity (Homo sapiens [9]) was 30%, the Activity (Homo sapiens [10]) was 30% and the Activity (Rattus norvegicus [17]) was “inactive”.
`COc1ccc(Cl)cc1S(=O)(=O)NC(=O)NC1CCCCC1` gave a pKa [11] of 5.46 and an EC50 (Thoracic aorta [1]) of over 300 µM.
For `COc1ccccc1C(=O)NC(=O)NC1CCCCC1`, the EC50 (Thoracic aorta [1]) was 35.9 µM.
Compound `CCCOc1ccccc1C(=O)NC(=S)Nc1ccccc1` has an EC50 (Thoracic aorta [2]) of 12 µM, an EC50 (Thoracic aorta [4]) of 121 µM and an Activity (Rattus norvegicus [6]) of 83.8%. The Activity (Rattus norvegicus [7]) was 44.9%, the EC50 (Thoracic aorta [1]) was 16.5 µM and the EC50 (Thoracic aorta [8]) was 64.9 µM. For the same compound, the Activity (Rattus norvegicus [17]) was “inactive”.
With `COc1ccccc1C(=O)NC(=O)Nc1ccccc1` the EC50 (Thoracic aorta [1]) was 26.7 µM.
With `COc1ccc(Cl)cc1S(=O)(=O)NC(=S)NC(C)C` the pKa [11] was 5.74 and the EC50 (Thoracic aorta [1]) was over 300 µM.
Compound `CCNC(=S)NS(=O)(=O)c1cc(Cl)ccc1OC` has an EC50 (Thoracic aorta [1]) of over 300 µM.
With `CCOc1ccc(Cl)cc1S(=O)(=O)NC(=O)Nc1ccccc1` the EC50 (Thoracic aorta [1]) was over 300 µM.
For `CCCOc1ccccc1C(=O)NC(=S)NCc1ccccc1`, the EC50 (Thoracic aorta [1]) was 71.1 µM.
Work on `CCOc1ccc(Cl)cc1S(=O)(=O)NC(=O)NC(C)C` yielded an EC50 (Thoracic aorta [1]) of over 300 µM.
For `CCOc1ccc(Cl)cc1S(=O)(=O)NC(=S)NC(C)C`, the EC50 (Thoracic aorta [1]) was over 300 µM.
In the case of `COc1ccc(Cl)cc1S(=O)(=O)NC(=O)NC(C)C`, the pKa [11] is reported as 5.65 and the EC50 (Thoracic aorta [1]) is reported as over 300 µM.
`COc1ccccc1C(=O)NC(=S)Nc1ccccc1` showed an EC50 (Thoracic aorta [1]) of 34.5 µM.
Work on `O=C(NC(=O)c1ccccc1OCc1ccccc1)NC1CCCCC1` yielded an EC50 (Thoracic aorta [1]) of 33.8 µM.
For `CC(C)NC(=O)NC(=O)c1ccccc1OCc1ccccc1`, the EC50 (Thoracic aorta [1]) was 26.8 µM.
For `CCOc1ccc(Cl)cc1S(=O)(=O)NC(=S)Nc1ccc(F)cc1`, the EC50 (Thoracic aorta [1]) was over 300 µM.
`COc1ccccc1C(=O)NC(=O)NC(C)C` showed an EC50 (Thoracic aorta [1]) of 91.4 µM.
`COc1ccc(Cl)cc1S(=O)(=O)NC(=O)Nc1ccc(F)cc1` gave an EC50 (Thoracic aorta [1]) of over 300 µM.
With `COc1ccc(F)cc1S(=O)(=O)NC(=S)NC(C)C` the EC50 (Thoracic aorta [1]) was over 300 µM.
In the case of `COc1ccc(Cl)cc1C(=O)NCCc1ccc(S(=O)(=O)NC(=O)NC2CCCCC2)cc1`, the Activity (Rattus norvegicus [18]) is reported as “Active”.
In the case of `CCC(C)NC(=O)NC(=O)c1ccccc1OC` (stereo not given), the EC50 (Thoracic aorta [1]) is reported as 31.8 µM.
`COc1ccccc1C(=O)NC(=S)NCc1ccccc1` showed an EC50 (Thoracic aorta [1]) of 47.2 µM.
`COc1ccc(F)cc1S(=O)(=O)NC(=O)NC(C)C` showed a pKa [11] of 5.52 and an EC50 (Thoracic aorta [1]) of over 300 µM.
